Screening results from PubChem BioAssay.
H69AR inhibit = proliferation blockers of H69AR lung cancer cells, primary screen, cell-based, human, 86K library. H69AR lung tumor viability, ATP luminescence, 72 h; active compounds read low. viability, % at 10 µM. actives 6% (n = 85,000);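 active = viability at or below 40%; inactive = viability above 40%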;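 also: multidrug resistant small cell line overexpressing MRP-1 efflux transporter; 100% = mean luminescence of untreated control wells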
PTEN del growth = growth suppression of PTEN-null HCT116, primary screen, cell-based, CellTiter-Glo | HCT116 PTEN-null viability, 60 h; active compounds read low | viability, % at 10 µM | actives 1.2% (n = 140,000);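 active = viability at or below a set limit, 4 SD under the median of all tested compounds, cut at about 3.7% in these data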;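 also: PTEN knockout HCT116 line with beta catenin targeted HCT116 as companion control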
HCT116 bCat-KO = primary screen for growth suppressors in beta-catenin knockout HCT116 cells (colon tumor, human) | viability, % at 10 µM | HCT116 beta-catenin knockout viability, CellTiter-Glo, 60 h; active compounds read low | actives 1.5% (n = 140,000);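 active = viability at or under a set limit, the compound median less 4 SD, cut at about 6% in these data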;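 also: 0% = Hyamine 1622 control at 20 µM and 100% = untreated cell control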
Calb biofilm kill = clotrimazole potentiators killing Candida biofilms, primary screen, with clotrimazole, Alamar Blue | actives 0.14% (n = 85,000) | C. albicans biofilm + clotrimazole | AID 834, 2007 | inhibition, % at 6 µM;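 active = inhibition above 20%; inactive = inhibition below 20%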;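 also: preformed 24 hr biofilms exposed to compound for 48 hr; 0% = biofilm without compound and 100% = blank killed by clotrimazole plus chlorhexidine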
HUVEC inhibit = inhibitors of HUVEC proliferation, primary screen, cell-based, 384-well | CellTiter-Glo luminescence, 72 h; active compounds read low | viability, % at 10 µM (by protocol) | actives 1.1% (n = 86,000);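 active = viability at or below 30%; inactive = viability above 30%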;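 also: 100% = median luminescence of DMSO-only cell control wells on each plate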
Lung fibro prol = antiproliferative effect on LL 47 fibroblasts – human, LL 47 cells, CellTiter-Glo luminescence, primary screen | actives 1.1% (n = 85,000) | LL 47 human lung fibroblast viability, ATP luminescence; active compounds read low | viability, % at 10 µM;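 active = viability at or below 50% in the single dose screen; inactive = viability above 50%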;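 also: compound exposure lasted 72 h before the ATP readout; 100% = median luminescence of untreated cell-only wells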
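Benchmarks: Cell-only wells, no compound | Test system: LL 47 human lung fibroblasts, passage 12 or lower | Input: 1,150 cells/well | Measured by: CellTiter-Glo luminescence measuring cellular ATP | Medium: IMEM, 15% FBS supplement | Schedule: Overnight attachment after seeding, then 72 h compound exposure at 37 °C | Doses: Compound addition at 0.1% DMSO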
The depositor's hits bear a star; · = not tested or not shown. Many of the other results were omitted from the sample, so hits are more common in it than they were.

SMILES	H69AR inhibit	PTEN del growth	HCT116 bCat-KO	Calb biofilm kill	HUVEC inhibit	Lung fibro prol
O=C(C(c1ccccc1)c1ccccc1)N1CCN(Cc2ccc(Br)cc2)CC1	36*	68	68	6	88	78
O=C(Nc1ccc(N2CCN(C(=O)c3ccccc3)CC2)cc1)c1cc2ccccc2o1	83	17	5.6*	6	100	86
O=C(Nc1ccccc1)Nc1nnc(CSCc2ccccc2Cl)s1	·	38	37	·	·	·
C/C(=N\NC(=O)c1c(Br)c(C)nn1C)c1ccc(NC(=O)C(C)Oc2ccc(Cl)cc2C)cc1 (stereo not given)	·	1.4*	0.9*	·	·	·
C/C(N)=C(/C#N)C(=O)CSc1nc2ccccc2c(=O)n1-c1ccc(C)c(Cl)c1	·	45	40	·	·	·
Cc1cc(C)c2cc(C(c3nnnn3C3CCCC3)N3CCOCC3)c(=O)[nH]c2c1 (stereo not given)	36*	85	87	7	99	97
Cc1sc2nc(SCC(=O)NCc3ccco3)n(CCc3ccccc3)c(=O)c2c1C	22*	101	93	2	60	47*
CC1CCN(S(=O)(=O)c2ccc(S(=O)(=O)N3CCCN(Cc4ccccc4)C3)cc2)CC1	80	·	·	11	81	99
COc1ccc(NC(=O)CCCn2c(=O)c3sccc3n(Cc3ccccc3)c2=O)cc1	·	0.8*	11	·	·	·
Cc1ccc(C(=O)/C=C/c2ccccc2)o1	·	10	5.9*	·	·	·
COc1ccc(C(=O)c2oc3ccccc3c2NC(C)=O)cc1	90	100	92	2	106	95
COc1ccc(-c2nnc(SCc3nnc(-c4ccccc4)o3)n2-c2ccccc2)cc1	2.6*	77	76	8	42	85
CSc1nc2ccccc2n1Cc1c(Cl)cccc1Cl	36*	49	43	-3	100	92
COc1ccc(CNC(=O)COC(=O)[C@H](Cc2c[nH]c3ccccc23)NC(=O)c2cccs2)cc1	·	79	85	·	·	·
O=C(CN1CCC(n2nnc3cc(F)ccc32)CC1)NCc1ccco1	74	91	84	7	110	104
N#C/C(=C\c1cc(Cl)cc(Cl)c1O)C(=O)NC1CCCCC1	·	83	96	·	·	·
Cc1oc2c(c1C(=O)N1CCC(C)CC1)C(=O)c1ccccc1C2=O	·	1.5*	1.6*	·	·	·
CCOc1ccc(-c2nnc(NC(=O)c3ccc(OCC(C)C)c(OC)c3)o2)cc1	29*	18	20	1	19*	54
COc1ccc(S(=O)(=O)NNC(=O)c2csc(-n3nc(C)cc3C(F)(F)F)n2)cc1	70	92	95	4	93	97
CC(C)(C)C1CCc2c(C(=O)NNC(=O)CCCC(=O)O)csc2C1 (stereo not given)	·	94	88	·	·	·
CCCCNC(=O)c1sc(=S)n2c1[nH]c(=O)c1ccccc12	26*	101	98	-8	60	96
CC(C)(C)c1nc(N2CCN(C(=O)c3ccco3)CC2)c2nnn(Cc3ccccc3)c2n1	11*	60	60	1	76	93
COc1cccc(N2CCN(c3ncnc4c3[nH]c3ccccc34)CC2C)c1 (stereo not given)	·	7	4.7*	·	·	·
CCc1c(C)nc2ncnn2c1N1CCC(C(=O)Nc2ccccc2)CC1	57	80	68	8	95	93
O=C(Nc1cccc(NS(=O)(=O)c2ccc(S(=O)(=O)NC3CC3)cc2)c1)c1ccccn1	69	103	96	3	93	98
SMILES	H69AR inhibit	PTEN del growth	HCT116 bCat-KO	Calb biofilm kill	HUVEC inhibit	Lung fibro prol
CCN(CC)CCN(C)C1CCC(c2ccccc2)CC1 (stereo not given)	·	74	69	·	·	·
Cc1ccc(NC(=O)c2cc(N3CCOCC3)nc3ccccc23)cc1	33*	61	73	4	91	86
CC(=O)c1nnn(-c2nc(N)nc(N(c3ccccc3)c3ccccc3)n2)c1C	48	81	83	-3	86	79
Clc1ccc2c(c1)C(N1CCNCC1)Cc1ccccc1S2 (stereo not given)	2.0*	1.7*	1.5*	5	2.3*	2.4*
O=c1[nH]c2cc3c(cc2cc1C(c1nnnn1C1CCCC1)N1CCSCC1)OCCO3 (stereo not given)	6.4*	12	67	4	65	81
CCN(c1ccccc1)S(=O)(=O)c1cc(C(=O)Nc2ccc(F)c(F)c2)ccc1F	·	3.4*	4.5*	·	·	·
CC(=O)Oc1c(Cl)c(N2CCOCC2)c(OC(C)=O)c2ccccc12	1.9*	56	49	3	85	101
COc1ccc(CCNC(=O)CSc2nnc(-c3ccc(F)cc3)c3ccccc23)cc1OC	·	94	85	·	·	·
COc1ccc(/C=N\NC(=O)c2nn(C)cc2Cl)cc1CN1CCOCC1	·	95	94	·	·	·
CCOCCCNC(=O)c1cc2sc(Cl)cc2n1CC	36*	65	59	2	63	100
O=C(Nc1ccc(S(=O)(=O)N2CCCCC2)cc1)c1ccccc1Cl	78	83	94	-3	122	99
Cc1ccc(C)c(SCC(=O)Nc2cc(C)nn2-c2ccc(F)cc2)c1	·	77	92	·	·	·
CC(C)COc1ccc(C(=O)Nc2ccc(SC(F)F)cc2)cc1	·	93	83	·	·	·
COc1ccc(CN(C(=O)CSc2nnc(-c3ccccc3C)o2)c2ccc(F)cc2)cc1	0.4*	79	78	-2	128	102
O=C(CSc1nc2c(c(=O)n1-c1ccc(Cl)cc1)SCC2)Nc1nccs1	20*	69	67	5	78	88
C=CCOC(=O)C1=C(C)NC(SC)=C(C#N)C1c1ccc(OCC)cc1 (stereo not given)	39*	96	96	-2	98	99
CN(CC(O)COc1c(F)cc(Br)cc1F)C1CCCCC1 (stereo not given)	·	89	94	·	·	·
COc1cccc(C2=NOC(C(=O)NC(C)C)C2)c1 (stereo not given)	99	107	96	4	95	99
Cc1cc(C)cc(-n2cc[nH]c2=S)c1	·	96	105	·	·	·
O=[N+]([O-])c1ccc(N2CCC(O)CC2)nc1	·	100	96	·	·	·
Cc1ccc2c(C)nc(Nc3nc(CSc4nnnn4-c4ccccc4)cc(=O)[nH]3)nc2c1	35*	3.3*	2.7*	5	88	88
c1ccc(C2=Nn3c(nnc3-c3ccncc3)SC2)cc1	81	71	72	9	77	106
CCOC(=O)COc1cccc2c(=O)n(CC(=O)NCc3ccc4c(c3)OCO4)ccc12	26*	19	20	1	56	63
